The source of these data is PubChem BioAssay.

The term viability denotes a read-out of living cells in per cent, often relative to untreated cells. As a reminder, the inhibition is the change of the read-out against control, counted positive when it falls.

The nature of test [1]: reducers of endogenous Her2 protein level, primary screen, SKBR3 breast tumor cells, AlphaScreen, ATP viability (AID 461;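 active = Her2 level under about 52% in both replicate screens, with viability over 70% of control, limit read from the data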;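 as to Her2 level: lower value means less Her2 protein in the cells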;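 as to viability: percent of carrier control wells set as 100% viability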). As to conditions: 18-24 h, measured here: SKBR3 viability, ATP luminescence, at 10 µM.
The target of test [2] is Receptor tyrosine-protein kinase erbB-2 (Homo sapiens) (UniProt P04626). The description is as above. Conditions: 18-24 h, at 10 µM, stronger effect = lower value.
Test [3] in a line: SK-BR-3 cell growth inhibitors, pilot screen, 24 h, human (AID 572).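 Also: compound exposure lasted between 18 and 24 h rather than exactly 24 h; 100% = carrier-treated control wells.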 As to conditions: SK-BR-3 viability, CellTiter-Glo luminescence, at 10 µM, stronger effect = lower value. For orientation: ATP-based viability assays read luminescence as a measure of living cells.
Test [4] is described as follows: HUVEC growth inhibition – cell-based, human, primary screen (AID 575;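 active = viability at or below 30% in both replicate assays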;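 also: 100% = median of untreated cell wells with 0.1% DMSO on each plate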). Conditions: HUVEC proliferation, CellTiter-Glo luminescence, 72 h; at 10 µM; stronger effect = lower value. In short, it runs like this: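 Timing: 72 h treatment at 37 °C; material: HUVEC primary cells; technique: CellTiter-Glo luminescence measuring cellular ATP; controls: vehicle and MePR control wells; measure: percent of median DMSO-control luminescence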

A short description of test [5]: growth inhibitors of H69AR lung tumor, primary screen, human, duplicate replicates (AID 580;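 active = viability at or under a set limit in both replicates, limit being median viability minus 3 SD, cut at about 48% in these data, passing the limit was not always enough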;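 also: 100% = mean luminescence of untreated wells and 0% = no signal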). As to conditions: H69AR lung tumor cells viability, ATP luminescence, 72 h; at 10 µM; stronger effect = lower value.
The nature of test [6]: reversal of MRP1-mediated doxorubicin resistance, pilot screen, H69AR cells, doxorubicin co-treatment (AID 601;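 active = viability loss from added drug above about 55%, and viability with drug at most 40%, in both replicates, limit read from the data, passing the limit was not always enough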). Conditions: CellTiter-Glo, 72 h, at 10 µM; for differential viability (reversal): stronger effect = higher value.
A short description of test [7]: 384-well plate pilot, post-Golgi transport modulator project, inhibition of yeast transport mutant growth (AID 636; in the data active = inhibition above about 31%). Conditions: absorbance 615 nm, about 18 h, stronger effect = higher value.
Test [8] is described as follows: growth suppression of yeast trafficking mutant, preliminary HTS, modulators of trafficking downstream of Golgi apparatus project, 1536-format plate, OD 615 nm (AID 637; in the data active = inhibition above about 30%). Conditions: yeast transport mutant growth, absorbance 615 nm, 18 h; stronger effect = higher value.
[9] abbreviates: H69AR cells + 2 uM doxorubicin, measured here: viability with 2 uM doxorubicin, stronger effect = lower value.
[10] abbreviates: H69AR cells, compound alone cytotoxicity.

Activity calls are given as the source filed them.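 The calls were made as follows, unless noted: active = viability at or below 10% of carrier control in both of two separate runs; inconclusive = viability at or below 10% in only one of the two runs; inactive = the rest.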

Receptor tyrosine-protein kinase erbB-2 (Homo sapiens), sequence (P04626 whole entry, looked up): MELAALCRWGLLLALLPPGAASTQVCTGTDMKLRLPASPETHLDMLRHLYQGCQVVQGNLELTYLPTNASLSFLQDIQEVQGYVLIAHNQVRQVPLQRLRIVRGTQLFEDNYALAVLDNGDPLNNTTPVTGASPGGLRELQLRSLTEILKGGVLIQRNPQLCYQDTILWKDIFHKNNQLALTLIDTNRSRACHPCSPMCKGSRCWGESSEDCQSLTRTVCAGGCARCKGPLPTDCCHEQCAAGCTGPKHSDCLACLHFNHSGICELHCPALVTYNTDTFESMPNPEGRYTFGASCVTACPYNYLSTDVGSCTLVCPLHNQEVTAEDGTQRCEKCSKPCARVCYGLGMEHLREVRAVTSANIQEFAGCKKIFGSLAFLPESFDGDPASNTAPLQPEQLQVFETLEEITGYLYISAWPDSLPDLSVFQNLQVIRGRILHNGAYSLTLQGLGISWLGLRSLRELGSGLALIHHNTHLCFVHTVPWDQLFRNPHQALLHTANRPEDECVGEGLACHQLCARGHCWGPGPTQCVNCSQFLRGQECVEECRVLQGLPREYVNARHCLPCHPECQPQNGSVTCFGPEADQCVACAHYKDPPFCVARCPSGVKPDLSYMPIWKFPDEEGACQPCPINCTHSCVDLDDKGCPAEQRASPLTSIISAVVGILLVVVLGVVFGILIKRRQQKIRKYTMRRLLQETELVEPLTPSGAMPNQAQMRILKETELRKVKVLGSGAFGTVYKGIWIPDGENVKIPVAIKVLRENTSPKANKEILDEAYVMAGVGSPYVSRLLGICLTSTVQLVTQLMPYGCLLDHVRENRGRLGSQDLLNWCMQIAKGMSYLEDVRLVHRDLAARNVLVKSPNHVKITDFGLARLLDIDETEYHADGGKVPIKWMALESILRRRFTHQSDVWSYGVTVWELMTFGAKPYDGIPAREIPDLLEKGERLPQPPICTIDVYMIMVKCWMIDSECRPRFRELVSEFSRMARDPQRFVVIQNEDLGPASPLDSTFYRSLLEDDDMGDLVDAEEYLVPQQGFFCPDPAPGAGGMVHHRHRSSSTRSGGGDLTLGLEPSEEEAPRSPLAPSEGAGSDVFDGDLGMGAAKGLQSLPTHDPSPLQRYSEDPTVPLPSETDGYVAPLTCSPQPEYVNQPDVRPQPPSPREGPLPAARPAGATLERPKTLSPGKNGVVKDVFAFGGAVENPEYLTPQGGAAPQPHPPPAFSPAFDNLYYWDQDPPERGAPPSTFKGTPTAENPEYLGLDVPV

Regarding `CC(C)C(OC(=O)c1ccco1)C(=O)NCc1ccccc1` (stereo not given), the viability in test [1] is 91.5%; in test [3] it was 91.5% (inactive); in test [4] it was 92.5% (inactive); in test [5] it was 99.1% (inactive); in test [6] (setting [9]) it was 90.4%; in test [6] (setting [10]), 99.1%. In test [2], the Her2 level was 97% (inactive). Besides, the differential viability (reversal) in test [6] (H69AR cells + 2 uM doxorubicin) was 8.63% (inactive). Besides, the inhibition in test [7] is 0% (inactive); in test [8] it was -4.6% (inactive).
Take `COc1ccccc1N1CCN(Cc2nnnn2CCc2ccccc2)CC1`: the viability is 88% in test [1]; 88% (inactive) in test [3]; 91.5% (inactive) in test [4]; 93.2% (inactive) in test [5]; 89.7% in test [6] (setting [9]); 93.2% in test [6] (setting [10]). For the same compound, the Her2 level in test [2] is 112% (inactive). Moreover, the differential viability (reversal) in test [6] (H69AR cells + 2 uM doxorubicin) is 3.56% (inactive). Also, the results for the inhibition in test [7] and in test [8] were 1.51% (inactive) and 25.6% (inactive), respectively.
`Cn1c(C(=O)N2CCN(C(=O)c3ccco3)CC2)cc2c(=O)n3ccccc3nc21`: the viability in test [1] was 100%; in test [3], 100% (inactive); in test [4], 82.3% (inactive); in test [5] it was 82.6% (inactive); in test [6] (setting [9]), 83.4%; in test [6] (setting [10]), 82.6%. The Her2 level in test [2] is 104% (inactive). Moreover, the differential viability (reversal) in test [6] (H69AR cells + 2 uM doxorubicin) is -0.835% (inactive). For the same compound, the inhibition in test [7] was 0.26% (inactive); in test [8], -0.98% (inactive).
In the case of `O=C(OCCN1C(=O)c2ccccc2C1=O)c1ccc(S(=O)(=O)N2CCCCCC2)cc1`, the viability in test [1] was 114%; in test [3], 114% (inactive); in test [4], 78.5% (inactive); in test [5], 105% (inactive); in test [6] (setting [9]), 87.6%; in test [6] (setting [10]), 105%. Also, the Her2 level in test [2] is 76.5% (inactive). In addition, in test [6] (H69AR cells + 2 uM doxorubicin), the differential viability (reversal) was 17.6% (inactive). In addition, the inhibition in test [7] is -6.22% (inactive); in test [8], 1.11% (inactive).
Consider `Cc1ccc(-c2noc(CCC(=O)NCC3CCN(Cc4cccc(C)c4)CC3)n2)cc1`, for which the viability in test [1] is 93.5%; in test [3], 93.5% (inactive); in test [4] it was 53.9% (inactive); in test [5], 84.6% (inactive); in test [6] (setting [9]) it was 95.6%; in test [6] (setting [10]), 84.6%. In addition, the Her2 level in test [2] was 82.5% (inactive). Moreover, the differential viability (reversal) in test [6] (H69AR cells + 2 uM doxorubicin) was -11% (inactive). The inhibition in test [7] was -4.87% (inactive); in test [8], 1.83% (inactive).
With `Clc1ccc(Cl)c(-c2ccc(/C=N/c3ncn[nH]3)o2)c1`, the viability is 105% in test [1]; 105% (inactive) in test [3]; 64.5% (inactive) in test [4]; 72.8% (inactive) in test [5]; 84.8% in test [6] (setting [9]); 72.8% in test [6] (setting [10]). For the same compound, the Her2 level in test [2] was 81% (inactive). Further, in test [6] (H69AR cells + 2 uM doxorubicin), the differential viability (reversal) was -11.9% (inactive). Moreover, the inhibition in test [7] was -6.8% (inactive); in test [8] it was 4.59% (inactive).
`COc1ccccc1S(=O)(=O)n1cc(Cc2ccccc2)c(N)n1`: the viability in test [1] is 96.5%; in test [3] it was 96.5% (inactive); in test [4], 96.4% (inactive); in test [5], 104% (inactive); in test [6] (setting [9]), 98.5%; in test [6] (setting [10]) it was 104%. Moreover, in test [2], the Her2 level was 86% (inactive). Also, the differential viability (reversal) in test [6] (H69AR cells + 2 uM doxorubicin) is 5.54% (inactive). The figures for the inhibition in test [7] and in test [8] were -2.37% (inactive) and -6.51% (inactive), respectively.
For `c1ccc(Cn2nnc3c(N4CCC5(CC4)OCCO5)ncnc32)cc1`, the viability was 105% in test [1]; 105% (inactive) in test [3]; 103% (inactive) in test [4]; 90.7% (inactive) in test [5]; 99.3% in test [6] (setting [9]); 90.7% in test [6] (setting [10]). For the same compound, in test [2], the Her2 level was 92.5% (inactive). Also, the differential viability (reversal) in test [6] (H69AR cells + 2 uM doxorubicin) is -8.68% (inactive). Also, the inhibition in test [7] is -1.05% (inactive); in test [8], 4.03% (inactive).
On to `COc1ccc(N2CCN(CCCNC(=O)CC3Oc4ccc(C)cc4NC3=O)CC2)cc1` (stereo not given), for which the viability was 87.5% in test [1]; 87.5% (inactive) in test [3]; 88.9% (inactive) in test [4]; 89.6% (inactive) in test [5]; 88.7% in test [6] (setting [9]); 89.6% in test [6] (setting [10]). Moreover, the Her2 level in test [2] is 99% (inactive). Moreover, the differential viability (reversal) in test [6] (H69AR cells + 2 uM doxorubicin) is 0.915% (inactive). Moreover, the inhibition in test [7] is -2.27% (inactive); in test [8], -2.62% (inactive).
As for `O=C(O)c1cc(=O)cc(C(=O)O)[nH]1`, the viability was 80.5% in test [1]; 80.5% (inactive) in test [3]; 102% (inactive) in test [4]; 105% (inactive) in test [5]; 92.7% in test [6] (setting [9]); 105% in test [6] (setting [10]). Moreover, in test [2], the Her2 level was 91.5% (inactive). The differential viability (reversal) in test [6] (H69AR cells + 2 uM doxorubicin) was 12.5% (inactive). For the same compound, the inhibition in test [7] is 0% (inactive); in test [8], 22.9% (inactive).
On to `O=C(NCC1CCCO1)C1c2ccccc2C(=O)N1C1CCCCCC1` (stereo not given), for which the viability is 105% in test [1]; 105% (inactive) in test [3]; 88.9% (inactive) in test [4]; 104% (inactive) in test [5]; 97.6% in test [6] (setting [9]); 104% in test [6] (setting [10]). The Her2 level in test [2] is 89% (inactive). The differential viability (reversal) in test [6] (H69AR cells + 2 uM doxorubicin) was 6.58% (inactive). The inhibition in test [7] is -2.6% (inactive); in test [8], 1.43% (inactive).
Consider `CCc1nn2c(N3CCOCC3)cc(C)nc2c1-c1ccc(F)cc1`, for which the viability in test [1] was 92%; in test [3], 92% (inactive); in test [4], 86.2% (inactive); in test [5], 93.4% (inactive); in test [6] (setting [9]) it was 62%; in test [6] (setting [10]), 93.4%. Further, in test [2], the Her2 level is 84% (inactive). In test [6] (H69AR cells + 2 uM doxorubicin), the differential viability (reversal) was 31.5% (inactive). Further, the inhibition in test [7] is -6.16% (inactive); in test [8], 1.75% (inactive).
Take `CCC(=O)N(CCCN(C)C)c1nc(-c2cc(OC)ccc2OC)cs1`: the viability in test [1] was 93.5%; in test [3] it was 93.5% (inactive); in test [4], 78.2% (inactive); in test [5], 84.6% (inactive); in test [6] (setting [9]), 73.3%; in test [6] (setting [10]), 84.6%. The Her2 level in test [2] was 87.5% (inactive). Further, the differential viability (reversal) in test [6] (H69AR cells + 2 uM doxorubicin) is 11.2% (inactive). The inhibition in test [7] was -5.2% (inactive); in test [8] it was 5.08% (inactive).
As for `O=C1CCN(C(=O)c2ccccc2)C2CCCCC12` (stereo not given), the viability is 98% in test [1]; 98% (inactive) in test [3]; 105% (inactive) in test [4]; 90.3% (inactive) in test [5]; 91.1% in test [6] (setting [9]); 90.3% in test [6] (setting [10]). Also, the Her2 level in test [2] was 124% (inactive). The differential viability (reversal) in test [6] (H69AR cells + 2 uM doxorubicin) is -0.825% (inactive). The inhibition was -4.55% (inactive) in test [7] and -11% (inactive) in test [8].
`CCOc1ccc2cc(C#N)c(SCC(=O)N3CCOCC3)nc2c1`: the viability in test [1] is 109%; in test [3], 109% (inactive); in test [4], 87.1% (inactive); in test [5] it was 74.6% (inactive); in test [6] (setting [9]), 42.8%; in test [6] (setting [10]), 74.6%. For the same compound, in test [2], the Her2 level is 81.5% (inactive). Further, the differential viability (reversal) in test [6] (H69AR cells + 2 uM doxorubicin) is 31.8% (inactive). Besides, the values for the inhibition in test [7] and in test [8] were -6.8% (inactive) and 1.94% (inactive), respectively.
For the compound `Cn1nnnc1SCC(=O)NCc1ccco1`, the viability is 95% in test [1]; 95% (inactive) in test [3]; 91.8% (inactive) in test [4]; 95.8% (inactive) in test [5]; 86.3% in test [6] (setting [9]); 95.8% in test [6] (setting [10]). In test [2], the Her2 level was 110% (inactive). The differential viability (reversal) in test [6] (H69AR cells + 2 uM doxorubicin) is 9.46% (inactive). For the same compound, the figures for the inhibition in test [7] and in test [8] were 1.2% (inactive) and -6.72% (inactive), respectively.
